For data set [1], the system named is Mus musculus. The data set can be described thus: In vivo inhibition of Cdc7 in tumor of NCR/nude mouse xenografted with human HCT116 cells assessed as remaining Ser53 phosphorylated MCM2 level at 100 mg/kg, po measured at 16 hrs relative to control. It is filed as functional, HCT-116. The gist of the method:
(§1)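 Female NCR/nude mice (n = 3 per group) given single oral dose of 100 mg/kg; pMCM2 levels measured at 6 and 16 h, expressed as % remaining versus vehicle control group; significance by one-way ANOVA with Dunnett's test.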
On the technique in general: Xenograft models place foreign cells or tissue in a host animal.

The test system of data set [2] is Mus musculus. In words: In vivo inhibition of Cdc7 in tumor of NCR/nude mouse xenografted with human HCT116 cells assessed as remaining Ser53 phosphorylated MCM2 level at 100 mg/kg, po measured at 6 hrs relative to control. It is filed as functional, HCT-116. In a few lines:
as §1

Data set [3] in a line: Oral bioavailability rat in 2 mg/kg. It is filed as ADME, organism-based. As to conditions: in vivo; call rule not given here.
A further data set relates to HCT-116. The data set can be described thus: Cytotoxicity against human HCT116 cells assessed as cell viability after days by CellTiterGlo assay. Type of data set: functional, cell-based. The gist of the method: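 HCT-116 cells exposed to compound for 4 d; cell viability IC50 determined.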
A general note: ATP-based viability assays read luminescence as a measure of living cells.

Data set [4] can be described thus: Volume of distribution at steady state in rat at 2 mg/kg, iv and 2 mg/kg, po. The conditions noted are these: in vivo, read-out: Vdss. Type of data set: ADME, organism-based.
A short description of data set [5]: Mean residence time in rat at 2 mg/kg, iv and 2 mg/kg, po. It is filed as ADME, organism-based. The conditions noted are these: in vivo.
The nature of data set [6]: Clearance in rat at 2 mg/kg, iv and 2 mg/kg, po. It is filed as ADME, organism-based. The conditions noted are these: in vivo.
A short description of data set [7]: Solubility of the compound in simulated intestinal fluid. It is filed as ADME.
Data set [8] in a line: Intrinsic clearance in human liver microsomes. It is filed as ADME. The conditions noted are these: read-out: CLH. (In general: Liver microsomes are a subcellular fraction often used to study metabolism.)
The target in a further data set is CDK9/cyclin T1 (Homo sapiens, UniProt P50750). The data set can be described thus: Inhibition of CDK9/cyclin T1 (unknown origin) using 4eBP1 ULight peptide as substrate by HTRF assay. It is filed as protein-complex assay.
In data set [9] the target is Cyclin-dependent kinase 1/cyclin B1 (Homo sapiens, UniProt P06493). The data set can be described thus: Inhibition of CDK1/cyclin B (unknown origin) by HTRF assay. Type of data set: protein-complex assay.
In data set [10] the target is Cyclin-dependent kinase 2/cyclin E1 (Homo sapiens, UniProt P24941). In words: Inhibition of CDK2/cyclin E (unknown origin) using ULight peptide as substrate by HTRF assay. Type of data set: protein-complex assay.
A short description of data set [11]: Intrinsic clearance in rat liver microsomes. It is filed as ADME. As to conditions: read-out: CLH.
Data set [12] addresses Cell division cycle 7-related protein kinase (Homo sapiens, UniProt O00311). The data set can be described thus: Inhibition of Cdc7-mediated MCM2 phosphorylation at Ser53 in human HCT116 cells after 14 hrs by immunostaining assay. It is filed as cell-based, HCT-116.
The target in data set [13] is CDC7/DBF4 (Cell division cycle 7-related protein kinase/Activator of S phase kinase) (Homo sapiens, UniProt O00311). The data set can be described thus: Inhibition of Cdc7/Dbf4 (unknown origin)-mediated MCM2 phosphorylation at Ser53 by protein A amplified luminescent proximity homogeneous assay. It is filed as protein-complex assay.
Data set [14] deals with Mus musculus. In words: In vivo inhibition of Cdc7-mediated MCM2 phosphorylation at Ser53 in tumor of NCR/nude mouse xenografted with human HCT116 cells at 100 mg/kg, po. Type of data set: functional, organism-based. Details: dose 100 mg/kg. The conditions noted are these: HCT-116, TDE = time-dependent effect. The gist of the method: as §1
The subject of data set [15] is Plasma. In words: Unbound plasma concentration in NCR/nude mouse xenografted with human HCT116 cells at 100 mg/kg, po measured at 16 hrs by LC-MS analysis. It is filed as ADME, organism-based, HCT-116. Details: dose 100 mg/kg, route oral. As to conditions: in vivo. In a few lines:
(§2)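 Female NCR/nude mice (n = 3) dosed orally at 100 mg/kg; plasma sampled at 6 and 16 h; unbound concentration calculated from total plasma concentration and percent free fraction in mouse plasma.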

For data set [16], the system named is Plasma. In words: Unbound plasma concentration in NCR/nude mouse xenografted with human HCT116 cells at 100 mg/kg, po measured at 6 hrs by LC-MS analysis. Type of data set: ADME, organism-based, HCT-116. The arrangement: dose 100 mg/kg, route oral. The conditions noted are these: in vivo. The gist of the method: as §2
For a further data set, the system named is Hepatocyte. The data set can be described thus: Drug metabolism in rat hepatocytes assessed as GSH adduct level. Type of data set: ADME, cell-based.
The nature of data set [17]: Oral bioavailability rat in 5 mg/kg. It is filed as ADME, organism-based. As to conditions: in vivo.
Data set [18] in a line: Volume of distribution at steady state in rat at 1 mg/kg, iv and 5 mg/kg, po. As to conditions: in vivo, read-out: Vdss. It is filed as ADME, organism-based.
Data set [19] can be described thus: Mean residence time in rat at 1 mg/kg, iv and 5 mg/kg, po. Type of data set: ADME, organism-based. As to conditions: in vivo.
The nature of data set [20]: Clearance in rat at 1 mg/kg, iv and 5 mg/kg, po. As to conditions: in vivo. Type of data set: ADME, organism-based.
Data set [21] is described as follows: Volume of distribution at steady state in rat at 2 mg/kg, iv. It is filed as ADME, organism-based. The arrangement: dose 2 mg/kg, route intravenous. As to conditions: in vivo, read-out: Vdss.
A short description of data set [22]: Clearance in rat at 2 mg/kg, iv. It is filed as ADME, organism-based. Details: dose 2 mg/kg, route intravenous. The conditions noted are these: in vivo.
The nature of data set [23]: Mean residence time in rat at 2 mg/kg, iv. Type of data set: ADME, organism-based. Details: dose 2 mg/kg, route intravenous. As to conditions: in vivo.
Data set [24] is described as follows: Volume of distribution at steady state in rat at 2 mg/kg, iv and 5 mg/kg, po. It is filed as ADME, organism-based. The conditions noted are these: in vivo, read-out: Vdss.
Data set [25] is described as follows: Mean residence time in rat at 2 mg/kg, iv and 5 mg/kg, po. Type of data set: ADME, organism-based. The conditions noted are these: in vivo.
The nature of data set [26]: Clearance in rat at 2 mg/kg, iv and 5 mg/kg, po. As to conditions: in vivo. Type of data set: ADME, organism-based.

Values after ≈ are worked out from the molar mass of the structure shown.

Sequence of CDK9/cyclin T1 (O60563 whole entry): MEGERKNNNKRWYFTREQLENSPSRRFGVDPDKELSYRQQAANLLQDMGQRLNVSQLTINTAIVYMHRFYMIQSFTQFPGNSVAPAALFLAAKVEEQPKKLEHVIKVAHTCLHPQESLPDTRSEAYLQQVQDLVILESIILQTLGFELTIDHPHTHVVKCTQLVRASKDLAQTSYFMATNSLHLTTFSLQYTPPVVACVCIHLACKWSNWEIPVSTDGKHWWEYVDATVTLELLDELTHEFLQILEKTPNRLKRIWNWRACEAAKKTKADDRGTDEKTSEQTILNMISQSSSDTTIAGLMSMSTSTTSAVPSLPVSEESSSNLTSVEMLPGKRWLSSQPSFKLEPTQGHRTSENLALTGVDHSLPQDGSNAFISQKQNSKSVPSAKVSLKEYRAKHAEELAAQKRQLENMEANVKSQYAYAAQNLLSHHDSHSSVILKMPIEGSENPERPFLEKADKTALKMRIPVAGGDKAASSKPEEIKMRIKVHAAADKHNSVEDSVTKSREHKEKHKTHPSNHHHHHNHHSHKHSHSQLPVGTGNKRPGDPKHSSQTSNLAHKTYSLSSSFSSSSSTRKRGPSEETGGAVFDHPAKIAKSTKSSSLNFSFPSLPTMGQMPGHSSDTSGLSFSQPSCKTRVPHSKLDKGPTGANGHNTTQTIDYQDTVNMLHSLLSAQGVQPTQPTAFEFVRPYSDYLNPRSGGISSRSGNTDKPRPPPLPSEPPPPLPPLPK
Sequence of CDK9/cyclin T1 (P50750 whole entry): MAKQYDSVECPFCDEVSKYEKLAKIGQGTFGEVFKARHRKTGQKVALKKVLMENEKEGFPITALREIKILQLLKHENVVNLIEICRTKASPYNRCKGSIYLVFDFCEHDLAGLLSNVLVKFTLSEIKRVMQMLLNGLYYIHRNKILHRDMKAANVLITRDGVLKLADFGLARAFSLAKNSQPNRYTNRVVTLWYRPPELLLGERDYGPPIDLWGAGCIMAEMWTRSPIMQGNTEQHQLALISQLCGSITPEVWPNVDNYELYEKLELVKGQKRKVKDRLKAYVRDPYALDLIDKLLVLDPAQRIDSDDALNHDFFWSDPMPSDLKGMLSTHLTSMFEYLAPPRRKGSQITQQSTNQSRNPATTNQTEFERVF
Sequence of Cyclin-dependent kinase 1/cyclin B1 (P06493 whole entry): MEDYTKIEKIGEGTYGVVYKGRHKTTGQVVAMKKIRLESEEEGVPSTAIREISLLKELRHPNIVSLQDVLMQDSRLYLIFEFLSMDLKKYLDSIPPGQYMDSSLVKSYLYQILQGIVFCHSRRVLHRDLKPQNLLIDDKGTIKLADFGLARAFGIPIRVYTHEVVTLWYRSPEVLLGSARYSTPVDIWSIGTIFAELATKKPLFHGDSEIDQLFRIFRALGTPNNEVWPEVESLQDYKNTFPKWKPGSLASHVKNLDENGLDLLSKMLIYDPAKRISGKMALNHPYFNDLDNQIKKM
Sequence of Cyclin-dependent kinase 1/cyclin B1 (P14635 whole entry, further chain): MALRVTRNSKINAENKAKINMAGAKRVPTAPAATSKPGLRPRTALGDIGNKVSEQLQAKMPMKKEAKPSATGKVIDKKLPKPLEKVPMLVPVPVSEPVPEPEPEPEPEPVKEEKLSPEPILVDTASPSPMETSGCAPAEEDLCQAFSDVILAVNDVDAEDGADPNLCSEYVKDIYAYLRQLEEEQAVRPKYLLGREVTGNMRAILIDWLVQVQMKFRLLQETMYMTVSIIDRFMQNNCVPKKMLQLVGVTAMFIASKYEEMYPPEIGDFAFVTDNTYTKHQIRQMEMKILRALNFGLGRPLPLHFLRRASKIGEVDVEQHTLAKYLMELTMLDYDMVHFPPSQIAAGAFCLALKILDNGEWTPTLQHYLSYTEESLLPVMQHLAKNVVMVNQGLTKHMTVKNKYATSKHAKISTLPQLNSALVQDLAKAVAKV
Sequence of Cell division cycle 7-related protein kinase (O00311 whole entry): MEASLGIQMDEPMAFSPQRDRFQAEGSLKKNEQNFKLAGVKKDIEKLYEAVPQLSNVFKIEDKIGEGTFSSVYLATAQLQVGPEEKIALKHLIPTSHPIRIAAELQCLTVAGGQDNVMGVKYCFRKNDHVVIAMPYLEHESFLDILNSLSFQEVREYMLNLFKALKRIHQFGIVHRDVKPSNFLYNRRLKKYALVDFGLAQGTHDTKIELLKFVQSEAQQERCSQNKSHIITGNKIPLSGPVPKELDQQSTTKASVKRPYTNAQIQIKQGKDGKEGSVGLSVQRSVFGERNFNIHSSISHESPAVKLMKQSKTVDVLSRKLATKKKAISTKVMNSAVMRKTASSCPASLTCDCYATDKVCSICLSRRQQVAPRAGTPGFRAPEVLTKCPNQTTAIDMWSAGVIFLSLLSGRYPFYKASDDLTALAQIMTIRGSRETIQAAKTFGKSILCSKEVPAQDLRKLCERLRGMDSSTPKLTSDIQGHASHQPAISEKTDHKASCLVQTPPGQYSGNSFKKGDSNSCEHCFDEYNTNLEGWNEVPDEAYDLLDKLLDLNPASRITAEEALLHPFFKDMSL
Sequence of CDC7/DBF4 (Cell division cycle 7-related protein kinase/Activator of S phase kinase) (Q9UBU7 whole entry): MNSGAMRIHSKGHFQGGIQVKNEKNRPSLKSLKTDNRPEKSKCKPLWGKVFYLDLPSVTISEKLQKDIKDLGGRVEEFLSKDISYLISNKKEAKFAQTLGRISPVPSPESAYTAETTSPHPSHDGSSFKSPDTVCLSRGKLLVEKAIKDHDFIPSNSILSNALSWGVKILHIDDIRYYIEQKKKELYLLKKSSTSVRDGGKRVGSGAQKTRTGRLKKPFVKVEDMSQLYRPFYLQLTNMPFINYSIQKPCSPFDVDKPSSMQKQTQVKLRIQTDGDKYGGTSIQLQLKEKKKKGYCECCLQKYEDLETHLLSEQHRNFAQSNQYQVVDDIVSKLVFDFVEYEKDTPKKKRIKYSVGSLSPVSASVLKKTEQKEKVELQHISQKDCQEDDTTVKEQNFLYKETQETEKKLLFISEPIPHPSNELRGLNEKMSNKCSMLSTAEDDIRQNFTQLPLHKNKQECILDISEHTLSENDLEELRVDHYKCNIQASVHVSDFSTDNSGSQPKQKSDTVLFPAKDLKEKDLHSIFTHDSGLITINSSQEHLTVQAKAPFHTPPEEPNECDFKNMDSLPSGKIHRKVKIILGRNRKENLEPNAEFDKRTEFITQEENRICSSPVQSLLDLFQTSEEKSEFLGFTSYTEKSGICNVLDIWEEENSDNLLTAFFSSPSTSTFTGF
Sequence of CDC7/DBF4 (Cell division cycle 7-related protein kinase/Activator of S phase kinase) (O00311 whole entry): as the sequence (O00311 whole entry) above

As usually defined, the bioavailability is the share of a dose that reaches the circulation, judged against a reference dose that is usually intravenous. Low readings indicate poor availability, high ones good availability. One may read the IC50 as the point on the concentration scale where inhibition reaches its midpoint. One may read the MRT as the average time that molecules of a dose stay in the body. Broadly, the solubility is how much of the substance goes into solution per volume. A lower solubility goes with little dissolved substance. Turning to `Fc1cnccc1[C@H](Nc1nnc(-c2c[nH]c3ncccc23)o1)C1CC1`, the “Remaining Ser53 phospho-MCM2 vs control” value in the data set with Mus musculus [1] was 24%. Also, the “Remaining phospho-MCM2 (% of control)” value with Mus musculus [2] is 62%. In addition, in data set [3], the bioavailability is 14%. The IC50 in the data set with HCT-116 was 5700 nM; against CDK9/cyclin T1, 940 nM; in [9] it was greater than 50000 nM; in data set [10] it was 1900 nM; in data set [12], 60 nM; in [13], 1.8 nM. Besides, in [4], the Vd stood at 6.1 L/kg. This molecule had an MRT in [5] of 1.4 h. This molecule also had a clearance in data set [6] of 75 mL/min/kg. In [7], the concentration in solution (solubility) was 200 µg/mL (≈ 571 µM). The microsomal CLint in data set [8] stood at 27 µL/min/mg; in data set [11], 45 µL/min/mg. The Activity entry with Mus musculus [14] is “tde”. In addition, the entries for the “Cp(f)” value with Plasma [15] and in the data set with Plasma [16] were 450 nM and 2000 nM, respectively.
In the case of `C[C@@H](Nc1nnc(-c2c[nH]c3ncccc23)o1)c1ccccc1`, the Drug metabolism result in the data set on Hepatocyte is listed as “Active”. Also, the microsomal CLint in data set [8] was 64 µL/min/mg; in [11], 25 µL/min/mg. Moreover, the IC50 in [10] worked out at 310 nM; in [12], 370 nM; in data set [13] it was 32 nM.
Take `Fc1ncccc1[C@H](Nc1nnc(-c2c[nH]c3ncccc23)o1)C1CC1`: in the data set with Mus musculus [1], the “Remaining Ser53 phospho-MCM2 vs control” value was 41%. Besides, in the data set on Mus musculus [2], the “Remaining phospho-MCM2 (% of control)” value is recorded as 40%. Moreover, the IC50 in the data set on HCT-116 stood at 1800 nM; on CDK9/cyclin T1 it was 120 nM; in data set [9], 7300 nM; in [10], 490 nM; in data set [12], 51 nM; in data set [13], 0.69 nM. In addition, the bioavailability in [17] was found to be 41%. In addition, the Vd in [18] turned out to be 5.9 L/kg. Moreover, the MRT in data set [19] amounted to 1.3 h. In data set [20], this molecule showed a clearance of 75 mL/min/kg. The same molecule gave a solubility in data set [7] of 200 µg/mL (≈ 571 µM). In addition, the microsomal CLint worked out at 21 µL/min/mg in [8] and 80 µL/min/mg in data set [11]. Moreover, the “Cp(f)” value worked out at 70 nM with Plasma [15] and 1300 nM with Plasma [16].
As for `Fc1cnc2[nH]cc(-c3nnc(N[C@@H](c4cccnc4F)C4CC4)o3)c2c1`, in the data set with Mus musculus [1], the “Remaining Ser53 phospho-MCM2 vs control” value is reported as 30%. Also, in the data set with Mus musculus [2], the “Remaining phospho-MCM2 (% of control)” value is given as 46%. The IC50 came to 2400 nM with HCT-116; 460 nM at CDK9/cyclin T1; 6600 nM in data set [9]; 670 nM in data set [10]; 32 nM in data set [12]; 1.1 nM in [13]. The molecule also displayed a bioavailability in data set [17] of 50%. In [18], the Vd was 3.3 L/kg. Moreover, in [19], the MRT was found to be 1.9 h. The same molecule showed a clearance in data set [20] of 28.3 mL/min/kg. In addition, the solubility in data set [7] is 160 µg/mL (≈ 434 µM). For the same molecule, the microsomal CLint was less than 14 µL/min/mg in [8] and 20 µL/min/mg in data set [11]. The Activity entry in the data set on Mus musculus [14] is “tde”. Further, the figures for the “Cp(f)” value in the data set on Plasma [15] and in the data set with Plasma [16] were 300 nM and 610 nM, respectively.
`c1ccc(CNc2nnc(-c3ccc4cnccc4c3)o2)cc1`: the Vd in [21] stood at 4.3 L/kg. In data set [22], this molecule gave a clearance of 300 mL/min/kg. The molecule further returned an MRT in data set [23] of 0.2 h. In addition, the microsomal CLint in [8] stood at 120 µL/min/mg; in [11], 166 µL/min/mg. In addition, the IC50 in data set [10] worked out at 350 nM; in data set [12], 710 nM; in [13], 17 nM.
Take `Fc1ccccc1[C@H](Nc1nnc(-c2c[nH]c3ncccc23)o1)C1CC1`: the “Remaining Ser53 phospho-MCM2 vs control” value in the data set with Mus musculus [1] turned out to be 46%. Moreover, the “Remaining phospho-MCM2 (% of control)” value in the data set with Mus musculus [2] came to 38%. Further, the IC50 was 880 nM in the data set on HCT-116; 31 nM against CDK9/cyclin T1; 1600 nM in [9]; 240 nM in [10]; 20 nM in data set [12]; 0.85 nM in data set [13]. Moreover, the bioavailability in data set [17] came out at 35%. In addition, the Vd in data set [24] was 5.3 L/kg. The molecule also returned an MRT in data set [25] of 2.7 h. In data set [26], this molecule had a clearance of 33.3 mL/min/kg. For the same molecule, in data set [7], the solubility was 5 µg/mL (≈ 14.3 µM). The microsomal CLint turned out to be 59 µL/min/mg in [8] and 63 µL/min/mg in data set [11]. Besides, the “Cp(f)” value amounted to 60 nM in the data set on Plasma [15] and 150 nM in the data set with Plasma [16].

The record behind these values is ChEMBL document CHEMBL3091324, “The optimization of aminooxadiazoles as orally active inhibitors of Cdc7” (Bioorg Med Chem Lett, 2013).
